# Assay results reported in ChEMBL document CHEMBL1130095, “Synthesis of analogs of 2-methoxyestradiol with enhanced inhibitory effects on tubulin polymerization and cancer cell growth” (J Med Chem, 1997).
# Key:
# Tubulin (Bos taurus) = Tubulin (Bos taurus) (UniProt Q6B856+Q862L2+Q862F3); assay: The compound was evaluated for inhibition of colchicine binding to tubulin.; type: protein assay; conditions: concentration not given here
# How it was run: (§1)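 Mixtures held 1.0 µM bovine brain tubulin (0.1 mg/mL), 5.0 µM [³H]colchicine and 50 µM inhibitor, incubated 10 min at 37 °C. Bound-colchicine inhibition is given as percent, from triplicate samples in each experiment.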
# HCT-116 = assay: In vitro cytotoxicity value corresponding to 50% growth inhibition against HCT116 (colon) cell line.; type: functional; conditions: Homo sapiens
# [1] = tested on: Panel (Carcinoma cell lines); assay: Mean graph midpoint for growth inhibition of all human cancer cell lines; type: functional
# SN12C = assay: In vitro cytotoxicity value corresponding to 50% growth inhibition against SN12C (renal) cell line.; type: functional; conditions: Homo sapiens
# MDA-MB-435 = assay: In vitro cytotoxicity value corresponding to 50% growth inhibition against MDA-MB-435 (breast) cell line.; type: functional; conditions: Homo sapiens
# OVCAR-3 = assay: In vitro cytotoxicity value corresponding to 50% growth inhibition against OVCAR-3 (ovarian) cell line.; type: functional; conditions: Homo sapiens
# Tubulin [2] = biological target: T1, Tubulin (Bos taurus, UniProt Q6B856+Q862L2+Q862F3); assay: The compound was evaluated for inhibition of tubulin polymerization, which is purified from bovine brain; type: functional
# How it was run: (§2)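 Electrophoretically homogeneous bovine brain tubulin at 1.2 mg/mL (12 µM), preincubated at 26 °C with varying compound concentrations, then chilled on ice before GTP was added. Assembly was followed at 26 °C by turbidity at 350 nm, and the extent was read at 20 min. IC50 was derived graphically from at least two independent assays.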
# SF-539 = assay: The In vitro cytotoxicity corresponding to 50% growth inhibition against […] (central nervous system) cell line.; type: functional; conditions: Homo sapiens
# [3] = biological target: Estrogen receptor (Rattus norvegicus) (UniProt P06211+Q62986); assay: Relative binding affinity for estrogen receptor using a tritium labeled estrogen as the tracer and immature rat uterine cytosol; type: protein assay; conditions: Uterus
# How it was run: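 Competitive radiometric binding with a tritiated estrogen tracer and immature rat uterine cytosol as receptor source, incubated at 0 °C for 18 or 20 h. […] Coefficient of variation between replicate experiments is typically below 30%.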
# UACC-62 = assay: In vitro cytotoxicity value corresponding to 50% growth inhibition against UACC-62(melanoma) cell line.; type: functional; conditions: Homo sapiens
# DU-145 = assay: The In vitro cytotoxicity value corresponding to 50% growth inhibition against DU-145 (prostate) cell line.; type: functional; conditions: Homo sapiens
# HOP-62 = assay: In vitro cytotoxicity value corresponding to 50% growth inhibition against HOP-62(non small cell lung) cell line.; type: functional; conditions: Homo sapiens
# Tubulin [4] = biological target: T1, Tubulin; assay: Evaluated for inhibition of tubulin polymerization.; type: functional; how it was run: as §2
# [5] = biological target: Tubulin beta chain (Bos taurus) (UniProt Q6B856); assay: Evaluated for % inhibition of colchicine binding to tubulin.; design: concentration or dose not given beside the values; conditions: concentration not given here; how it was run: as §1
# Sequence of Tubulin beta chain (Bos taurus) (Q6B856 whole entry): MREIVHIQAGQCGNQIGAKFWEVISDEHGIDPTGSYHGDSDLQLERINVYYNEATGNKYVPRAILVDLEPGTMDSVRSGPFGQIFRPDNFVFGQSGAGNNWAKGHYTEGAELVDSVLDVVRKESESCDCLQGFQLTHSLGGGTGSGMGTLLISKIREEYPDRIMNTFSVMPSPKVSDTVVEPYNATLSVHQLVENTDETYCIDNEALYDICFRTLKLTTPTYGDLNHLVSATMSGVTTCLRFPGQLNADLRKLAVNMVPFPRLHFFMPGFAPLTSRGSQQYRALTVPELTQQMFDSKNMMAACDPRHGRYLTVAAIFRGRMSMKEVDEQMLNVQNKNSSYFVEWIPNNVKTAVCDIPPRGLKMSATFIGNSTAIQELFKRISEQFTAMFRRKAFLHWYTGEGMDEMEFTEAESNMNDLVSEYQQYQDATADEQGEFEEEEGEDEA
SMILES,inhibition (Tubulin (Bos taurus)) [%],GI50 (HCT-116) [µM],GI50 [1] [µM],GI50 (SN12C) [µM],GI50 (MDA-MB-435) [µM],GI50 (OVCAR-3) [µM],IC50 (Tubulin [2]) [µM],GI50 (SF-539) [µM],relative binding affinity (RBA) [3],GI50 (UACC-62) [µM],GI50 (DU-145) [µM],GI50 (HOP-62) [µM],IC50 (Tubulin [4]) [µM],inhibition [5] [%]
CCOc1cc2c(cc1O)/C(=N\O)C[C@@H]1[C@@H]2CC[C@]2(C)[C@@H](O)CC[C@@H]12,63,0.011,0.079,0.021,0.01,0.017,1.1,0.013,< 0.001,0.017,0.026,0.011,–,–
C[C@]12CC[C@@H]3c4cc(OCC(F)(F)F)c(O)cc4CC[C@H]3[C@@H]1CC[C@@H]2O,–,3.2,2.6,4.5,0.28,0.46,–,1.4,–,2.3,7,12,1.5,11
CC#Cc1cc2c(cc1O)CC[C@@H]1[C@@H]2CC[C@]2(C)[C@@H](O)CC[C@@H]12,–,0.48,1.7,6.9,0.13,0.34,–,0.95,–,0.5,3.6,1.7,4.8,11
CCOc1cc2c(cc1O)[C@@H](O)C[C@@H]1[C@@H]2CC[C@]2(C)[C@@H](O)CC[C@@H]12,–,0.35,0.83,0.66,5.4,0.35,–,–,–,0.28,0.71,–,2.9,12
CCOc1cc2c(cc1O)CC[C@@H]1[C@@H]2CC[C@]2(C)[C@@H](N)CC[C@@H]12.Cl,–,3.2,3.3,5.2,1.7,1.3,–,4,–,3.6,1.9,11,> 40,–
CCOc1cc2c(cc1O)CC[C@@H]1[C@@H]2CC[C@]2(C)[C@@H](O)CC[C@@H]12,–,0.026,0.076,0.039,< 0.01,0.016,–,0.014,–,0.016,0.065,0.018,1.3,51
CCOc1cc2c(cc1O)C=CC1C2CC[C@@]2(C)C1CC[C@@H]2O (stereo not given in full),–,1.1,3.8,4.6,0.34,1.9,–,2,–,4.8,2.1,3.9,4.4,8.6
CCOc1cc2c(cc1O)/C(=N\NS(=O)(=O)c1ccc(C)cc1)C[C@@H]1[C@@H]2CC[C@]2(C)[C@@H](O)CC[C@@H]12,–,6.7,6.2,12,–,3.2,–,3.5,–,–,15,5.1,> 40,–
CCOc1cc2c(cc1O)CC[C@@H]1[C@@H]2CC[C@]2(C)[C@@H](OS(=O)O[C@H]3CC[C@H]4[C@@H]5CCc6cc(O)c(OCC)cc6[C@H]5CC[C@]34C)CC[C@@H]12,–,0.49,1.1,2.6,0.22,0.27,–,0.57,–,1.3,1.1,0.83,5.9,24
CCOc1cc2c(cc1O)C(N)C[C@@H]1[C@@H]2CC[C@]2(C)[C@@H](O)CC[C@@H]12 (stereo not given in full),–,40,40,59,16,45,–,–,–,19,> 100,26,> 40,–
CCOc1cc2c(c(OCC)c1O)CC[C@@H]1[C@@H]2CC[C@]2(C)[C@@H](O)CC[C@@H]12,–,0.8,2.7,4.8,0.2,0.09,–,–,–,–,3.3,1.3,8.8,1.5
CCOc1cc2c(cc1O)/C(=N\OC)C[C@@H]1[C@@H]2CC[C@]2(C)[C@@H](O)CC[C@@H]12,34,0.049,0.27,0.39,0.029,0.026,1.4,–,< 0.001,0.052,0.33,0.11,–,–
CCOc1cc2c(cc1O)/C(=N\N)C[C@@H]1[C@@H]2CC[C@]2(C)[C@@H](O)CC[C@@H]12,–,2.1,4.2,17,6.5,5.4,–,2.8,–,0.88,17,1.2,4.3,9.6
CCOc1cc2c(cc1O)C(=O)C[C@@H]1[C@@H]2CC[C@]2(C)[C@@H](O)CC[C@@H]12,–,0.02,0.13,0.18,< 0.01,0.63,–,0.71,–,0.01,0.17,0.03,4.1,19
CC(=O)Oc1cc2c(cc1OC(C)=O)[C@H]1CC[C@]3(C)[C@@H](OC(C)=O)CC[C@H]3[C@@H]1CC2,–,5.1,3.7,5.1,0.32,6.4,–,3.5,–,2.5,3.2,4.8,> 40,–
CC(=O)Oc1cc2c(cc1OCC(F)(F)F)[C@H]1CC[C@]3(C)[C@@H](OC(C)=O)CC[C@H]3[C@@H]1CC2=O,–,21,20,20,18,24,–,23,–,18,20,20,> 40,–
